In the library only some 3.8% were active in any assay of this set; here they are far more common.
ANO1 activ – activators or potentiators of mouse TMEM16A chloride channel. Q8BHY3. HEK293 TMEM16A/YFP-H148Q/I152L, iodide quench fluorescence; active compounds read low. B-score at 10 µM. 0.3% of 340,000 active. AID 623877;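 active means fluorescence-ratio B-score plate-corrected deviation score at least 3 library SD below zero, with starting fluorescence score within 5 deviations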;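 further: channel opened by trigger with iodide after compound preincubation; score built on the fluorescence ratio of max minus min over baseline; more negative score means more quench and so TMEM16A activation or potentiation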
MC4R barr agon – activates human MC4R beta-arrestin recruitment. P32245. U2OS MC4R beta-arrestin complementation, luminescence; percent of melanotan II response, DMSO zero. activation, % at 8.9 µM. 0.98% of 360,000 active;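 active means activation above a per-plate cutoff, the mean activation of sample wells on that plate plus 3 SD, cut at about 8% in these data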
Target sequence (P32245 whole entry, looked up): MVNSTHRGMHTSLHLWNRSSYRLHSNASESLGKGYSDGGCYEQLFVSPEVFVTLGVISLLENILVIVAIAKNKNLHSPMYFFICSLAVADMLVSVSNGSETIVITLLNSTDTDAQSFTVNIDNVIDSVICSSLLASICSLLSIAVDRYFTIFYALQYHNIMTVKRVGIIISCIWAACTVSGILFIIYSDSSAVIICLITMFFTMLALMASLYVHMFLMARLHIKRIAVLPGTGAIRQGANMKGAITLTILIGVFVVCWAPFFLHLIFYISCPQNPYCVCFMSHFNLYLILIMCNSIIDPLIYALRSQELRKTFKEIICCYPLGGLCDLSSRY
CSC inhib – blocks cancer stem cells; cancer stem cell-like cells viability, luminescence; inhibition, % at 7.5 µM; 1.1% of 300,000 active; in the data active means inhibition above about 75%; inconclusive means no clear call, values can overlap the other calls; tested in HMLE shEcad cells
MC4R antag cAMP – human MC4R antagonism in cAMP assay; inhibition, % at 6.5 µM; 0.48% of 360,000 active; P32245; MC4R-expressing cells, MTII-stimulated cAMP, LANCE TR-FRET;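 active means inhibition above its plate's cutoff, the mean of tested wells on that plate plus 3 SD, cut at about 29% in these data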;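 further: 0% = Melanotan II alone and 100% = Melanotan II plus saturating MCL0020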
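System – human MC4R-expressing U2OS cells · Also added – Melanotan II · Dosing – one concentration, 6.5 µM nominal · Timing – 30-min compound, 1-h challenge, 1-h detection, room temperature · Measured by – Eu-cAMP/anti-cAMP TR-FRET, emission 671 nm · Replicates – singlicate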
TMEM16A inh – inhibitors of mouse TMEM16A calcium-activated chloride channel; Q8BHY3; HEK293 TMEM16A/YFP iodide influx fluorescence, ionomycin; normalized B-score (activity score, 25-100; higher = stronger inhibition) at 10 µM; 1.2% of 310,000 active; AID 588511;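 active means ratio plate-corrected score three or more library SD toward inhibition, starting fluorescence score within five deviations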;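 further: score derived from kinetic fluorescence span divided by baseline fluorescence per well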
Beta cell apopt – blocks beta cell apoptosis; INS-1E cytokine-induced death, ATP luminescence, 48 h; percent of positive-control rescue, neutral wells zero; protection from apoptosis, % (concentration not given with the values); 0.8% of 300,000 active;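 active means Every replicate reaches about 75%, or at least half do and their mean reaches it too, limit read from the data; inconclusive means At least half of replicates reach the limit but their mean does not; inactive means Under half of replicates reach the limit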;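 further: 0% = cytokine-treated negative control wells and 100% = positive control rescue; higher means more ATP so stronger rescue from cytokine killing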
Numbers without * were called inactive; i = inactive; ? = inconclusive; / = not tested or not shown.

SMILES | ANO1 activ | MC4R barr agon | CSC inhib | MC4R antag cAMP | TMEM16A inh | Beta cell apopt
COc1cc(C(=O)NC23CC4CC(CC(C4)C2)C3)cc(OC)c1OC | i | -1 | 15 | 13 | i | 12
C/C(CC(=O)Nc1ccc(Cl)c(C(F)(F)F)c1)=N\NC(=O)c1cc2ccccc2cc1O | i | -1 | 76* | 4 | i | 4
CCN(CC)c1ccc2nc3ccccc3[n+](CC)c2c1 | i | -3 | 26 | -43 | i | 99*
COc1cccc(N=Nc2c(=O)[nH]n3c(=O)cc(C)[nH]c23)c1 | -21* | -4 | 4 | -20 | i | -5
O=C(COC(=O)Cc1ccc(S(=O)(=O)N2CCOCC2)s1)Nc1ccc(OC(F)F)cc1 | i | 1 | 11 | 18 | / | 2
O=c1cc(C(F)(F)F)[nH]c2c(C(F)(F)F)cccc12 | i | -1 | 25 | 6 | 100* | 11
CCc1nnc(NS(=O)(=O)c2ccc(N=Cc3c(C)[nH]n(-c4ccc(Cl)cc4)c3=O)cc2)s1 | i | -2 | 13 | 8 | i | 6
O=C(NC(=S)Nc1cc(S(=O)(=O)N2CCOCC2)ccc1O)c1ccco1 | i | 0 | 14 | -1 | i | 0
O=c1c2c(nc3c(-c4ccc(Cl)cc4)c[nH]n13)CCCC2 | i | -4 | / | 10 | i | 93*
Cc1ccc(Nc2nc(N)c([N+](=O)[O-])c(N3CCC(C)CC3)n2)cc1C | i | 1 | 85* | -4 | i | 3
O=C(Nc1cccc(Cl)c1Cl)C1CCCO1 (stereo unspecified) | i | 1 | -9 | 27 | i | 1
COc1ccc(CC(=O)N/N=C/c2ccc(C)s2)cc1 | i | -1 | -9 | -5 | i | /
COc1ccc(S(=O)(=O)N2CCN(C(=O)c3cc4c(s3)CCCC4)CC2)cc1 | -34* | -2 | / | -6 | / | 9
CCn1c(SCC(=O)Nc2ccc(S(=O)(=O)Nc3ccccn3)cc2)nnc1-c1ccncc1 | i | -1 | -9 | -2 | i | -1
Cc1ccc(S(=O)(=O)Nc2cc(Cl)c(O)c3ncccc23)cc1 | i | -2 | 29 | 14 | i | 110*
O=C(CNc1cccc([N+](=O)[O-])c1)N/N=C/c1ccc([N+](=O)[O-])o1 | i | -3 | 0 | -7 | i | 93*
O=C(c1cccc(Br)c1)c1coc2ccc(O)cc12 | i | -3 | 91* | 4 | / | 3
C/C(=N\NC(=O)c1c(Cl)c(C)nn1C)c1ccc(NC(=O)c2ccncc2)cc1 | i | -1 | -11 | 1 | i | 2
CCn1c(CNC(=O)COc2ccc(C(C)C)cc2)nnc1SCC(=O)Nc1ccccc1F | i | 0 | -24 | -2 | i | -7
Cc1ccc(-n2c(-c3ccccc3)c[n+]3c2CCc2ccccc2-3)c(C)c1 | i | -3 | 28 | 7 | i | 130*
CCN(CC)CCNCc1ccc(-c2ccc(Cl)cc2)o1 | i | -1 | 79* | -2 | i | -3
O=C(N/N=C/c1cc(Br)ccc1O)C(=O)Nc1ccccc1OC(F)(F)C(F)F | i | 3 | 96* | 16 | i | 83*
OC(CNC1CCCCC1)COCCOc1ccc(Br)cc1 (stereo unspecified) | i | -1 | 58 | 6 | i | 106*
O=C(NCc1cccnc1)/C(=C/c1ccc(-c2cccc(C(F)(F)F)c2)o1)NC(=O)c1ccccc1 | i | 0 | 1 | 8 | i | 0
CCCCCCOc1ccc(OC(=O)c2ccncc2)cc1 | i | -1 | 95* | 0 | i | 4
N#CC(CC(=O)c1ccc(F)cc1)c1ccc2c(c1)OCO2 (stereo unspecified) | i | -1 | 12 | 5 | i | -3
O=C(Nc1ccccc1Cl)C1CCCN(S(=O)(=O)c2cccc3cccnc23)C1 (stereo unspecified) | i | 1 | 2 | 2 | i | -2
CCCC(=O)NC(c1cccs1)c1cc(Cl)c2cccnc2c1O (stereo unspecified) | i | -6 | 11 | 7 | i | 93*
O=C(CSc1nc2nn(-c3ccccc3)c(=O)c-2c2n1CCCCC2)Nc1ccc(OC(F)F)cc1 | i | -2 | 4 | 5 | / | 4
O=C(O)CSc1nnc(Cn2c(=O)sc3ccccc32)n1-c1cccc(Cl)c1 | i | -3 | -4 | 8 | i | 8
